# Experimental data as given in the RNAGym collection of RNA variant scans (doi:10.1126/science.aae0568).
# Fewer inactive variants are shown than the library holds.
# B1: tRNA (parent)
# chain: GUUCCGUUGGCGUAAUGGUAACGCGUCUCCCUCCUAAGGAGAAGACUGCGGGUUCGAGUCCCGUACGGAACG
# Variants of: B1
# Experiment: yeast fitness relative to wild type (ratio to wild type); higher = fitter; tRNA-Arg(CCU), competitive growth, 37 C, YPD
# Method in brief: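 For this measurement, the tRNA-Arg(CCU) gene was varied by chemical synthesis at a 3% per-site mutation rate across 69 sites, and each variant was placed at the native genomic locus in Saccharomyces cerevisiae. The pooled strains went through a 24-hour competition in YPD at 37°C in six parallel replicates, with amplicons from start and end populations read by 100-nucleotide paired-end sequencing. Darwinian fitness relative to wild type followed from the change in each genotype's frequency. Genotypes needed ≥ 100 starting reads, and estimates < 0.5 were set to 0.5.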
row,Variant,yeast fitness
1,GUUCCGUUGGAGUAAUGGUAACGCGUCUCCCUCCUAAGGAGAAGCCUGCGGGUUCGAGUCCCGUACGGAACG [C11A A45C],0.563
2,GUUCCGUUGGAGUAAUGGUAACGCGUCUCCCUCCUAAGGAGAAGCCUGCGGGUUUGAGUCCCGUACGGAACG [C11A A45C C55U],0.517
3,GUUCCGUUGGAGUAAUGGUAACGCGUCUCCCUCCUAAGGAGAAGGCUGCGGGGUCGAGUCCCGUACGGAACG [C11A A45G U53G],≤ 0.5
4,GUUCCGUUGGAGUAAUGGUAACGCGUCUCCCUCCUAAGGAGAAGUCUGCGGGUUUGAGUCCCGUACGUAACG [C11A A45U C55U G68U],≤ 0.5
5,GUUCCGUUGGAGUAAUGGUAACGCGUCUCCCUCCUAAGGAGAAGACUGCGGGUUCGGGUCCCGUACGGGACG [C11A A57G A69G],≤ 0.5
6,GUUCCGUUGGAGUAAUGGUAACGCGUCUCCCUCCUAAGGAGAAGACUGCGGGUUCGGGUCCCGUAUGGAACG [C11A A57G C66U],≤ 0.5
7,GUUCCGUUGGAGUAAUGGUAACGCGUCUCCCUCCUAAGGAGAAGACUGCGGGUUCGAGUCCCGUCCGGAACG [C11A A65C],0.607
8,GUUCCGUUGGAGUAAUGGUAACGCGUCUCCCUCCUAAGGAGAAGACUGCGGGUUCGAGUCCCGUGUGGAACG [C11A A65G C66U],0.571
9,GUUCCGUUGGAGUAAUGGUAACGCGUCUCCCUCCUAAGGAGAAGACUGCGGGUUCGAGUCCCGUACGGCACG [C11A A69C],0.671
10,GUUCCGUUGGAGUAAUGGUAAGGCGUCUCCCUUAUAAGGAAAAGACUGCGGGUUCGAGUCCCGUGCGGAACG [C11A C22G C33U C34A G41A A65G],0.527
11,GUUCCGUUGGAGUAAUGGUAAGGCGUCUCCCUCAUAAGGAAAAGACUGCGGGUUCGAGUCCCGUACGGAUCG [C11A C22G C34A G41A A70U],≤ 0.5
12,GUUCCGUUGGAGUAAUGGUAAGGCGUCUCCCUCCUAAGGAGAAGACUGGGGGUUCGAGUCCCGUACGCCACG [C11A C22G C49G G68C A69C],≤ 0.5
13,GUUCCGUUGGAGUAAUGGUAAGGCAUCUCCCUCAUAAGGAAAAGACUGCGGGUUCGAGUCCCGUAAGGAACG [C11A C22G G25A C34A G41A C66A],≤ 0.5
14,GUUCCGUUGGAGUAAUGGUAAGGCGUCUCCCUCCUAAGGAGAAGACUCCGGGUUCGAGUCCCGUACGGAACG [C11A C22G G48C],0.535
15,GUUCCGUUGGAGUAAUGGUAAGGCGUCUCCCUCCUAAGGAGAAGACUGCGGGCUCGAGUCCCGUAUGGAACG [C11A C22G U53C C66U],≤ 0.5
16,GUUCCGUUGGAGUAAUGGUAAUGGGUCUCGCUCCUAAGGAGAAGACUGCGGGUUCGAGUCCCGUACGGAACG [C11A C22U C24G C30G],≤ 0.5
17,GUUCCGUUGGAGUAAUGGUAAUGCGUCUCCCUCCUAAGGAGAACACUGCGGGUUCGAGUUCCGUACGGGACG [C11A C22U G44C C60U A69G],0.597
18,GUUCCGUUGGAGUAAUGGUAACGAGUCUCCCUCCUGAGGAGAAGACUACGGGUUCGAGUCCCGUACGGAACG [C11A C24A A36G G48A],≤ 0.5
19,GUUCCGUUGGAGUAAUGGUAACGAGACUCCCUCCUAAGGAGAACACUGCGGGUUCGAGUCCCGUACGGAACG [C11A C24A U26A G44C],≤ 0.5

row,Variant,yeast fitness
1,GUUCCGUUGGAGUAAUGGUAACGGGUCUCGCUCCUAAGGAGAAGACUGCGGGUUCGUGUCCCGUACGUAACG [C11A C24G C30G A57U G68U],≤ 0.5
2,GUUCCGUUGGAGUAAUGGUAACGGGUCUCGCUCCUAAGGAGAAGACUGCGGGUUGGAGUCCCGUACGGAACG [C11A C24G C30G C55G],≤ 0.5
3,GUUCCGUUGGAGUAAUGGUAACGGGUCUCGCUCCUAAGGAGAAGACUGCGGGUUCAAGUCCCGUACGGAACG [C11A C24G C30G G56A],≤ 0.5
4,GUUCCGUUGGAGUAAUGGUAACGGGUCUCCCUCGUAAGGAGAAGACUGCGGGUUCGAGUCCCGUACGGAACG [C11A C24G C34G],≤ 0.5
5,GUUCCGUUGGAGUAAUGGUAACGGGUCUCCCUCGUGAGGAGAAGACUGCGGGUUCGAGUCCCGUACGGAACG [C11A C24G C34G A36G],≤ 0.5
6,GUUCCGUUGGAGUAAUGGUAACGGGUCUCCCUCUUAAGGAGAAGACUGAGGGUUCGAGUCCCGUACGGAACG [C11A C24G C34U C49A],≤ 0.5
7,GUUCCGUUGGAGUAAUGGUAACGUGUCUCCCUCCUAAGGAGAAGACUGCGGGUUCGAGUCCCGUACGGAACG [C11A C24U],0.61
8,GUUCCGUUGGAGUAAUGGUAACGUGUCUCCUUCCUAAGGAGAAGACUGCGGGUUCGAGUCUCGUACAGAACG [C11A C24U C31U C61U G67A],≤ 0.5
9,GUUCCGUUGGAGUAAUGGUAACGUGUCUCCUUCCUAAGGAGAAGACUGCGGGUUCGAGUCCCGUACAGAACG [C11A C24U C31U G67A],≤ 0.5
10,GUUCCGUUGGAGUAAUGGUAACGUGUCUCCCUCAUAUGGAGAAGACUGCGGGUUCGAGUCCAGUAAGGAACG [C11A C24U C34A A37U C62A C66A],0.599
11,GUUCCGUUGGAGUAAUGGUAACGUGUCUCCCUCCUAACGAGAAGACUGCGGGUUCGAGUCCCGUACGGAACG [C11A C24U G38C],≤ 0.5
12,GUUCCGUUGGAGUAAUGGUAACGUGUCUCCCUCCUAAGGAGAAGACUGCGGGUUCAAGUCCCGUACCGAGCG [C11A C24U G56A G67C A70G],≤ 0.5
13,GUUCCGUUGGAGUAAUGGUAACGUGUCUCCCACCCAAGGAGAAGACUGCGGGUUAGAAUCCCGUACGGAACG [C11A C24U U32A U35C C55A G58A],≤ 0.5
14,GUUCCGUUGGAGUAAUGGUAACGUGUCUCCCACCCAAGGAGAAGACUGCGGGUUGGAGUCCCGUACGGAACG [C11A C24U U32A U35C C55G],≤ 0.5
15,GUUCCGUUGGAGUAAUGGUAACGUGUCUCCCACCCAAGGAGAAGACUGCGGGUUCGAGCCCCGUACGGAACG [C11A C24U U32A U35C U59C],≤ 0.5
16,GUUCCGUUGGAGUAAUGGUAACGUGUCUCCCGCCUAAGGUGAAGACUGCGGGUUCGAGUCCCGGACGGAACG [C11A C24U U32G A40U U64G],≤ 0.5
17,GUUCCGUUGGAGUAAUGGUAACGCGUAUCCCUCCUAAGGCGAGGACUCCGGGUUCGAGUCCCGUGCGGAACG [C11A C27A A40C A43G G48C A65G],0.541
18,GUUCCGUUGGAGUAAUGGUAACGCGUAUCCCUCCUAAGGAGAAGACUGCGGGUUCGAGUCCCGUACGGUACG [C11A C27A A69U],≤ 0.5
